Published values pooled from the literature.
Target: Casein kinase I isoform gamma-2 (CSNK1G2, Homo sapiens, UniProt P78368)

test	setting	remaining binding	SMILES
binding, competition with immobilised ligand	1 µM	100%	COc1cnc(Nc2cccc(S(N)(=O)=O)c2)nc1N1CCN(c2ccccc2)CC1
binding, competition with immobilised ligand	1 µM	100%	O=C(c1ccc(Nc2ncc(Cl)c(-c3ccc(Cl)s3)n2)cc1)N1CCC(N2CCCC2)CC1
cell-free assay, competition with immobilised ligand	10 µM	93%	CC(C)(C)c1ccc(-c2nc(CBr)nn2-c2cccc(O)c2)cc1
cell-free assay, competition with immobilised ligand	1 µM	100%	CN([C@@H]1CCc2c(CC(=O)O)c3ccccc3n2C1)S(=O)(=O)c1ccc(F)cc1
binding	1 µM	77%	CC1CCCN1c1nccc(-c2cnn3ncccc23)n1 (stereo not drawn)
binding, competition with immobilised ligand	1 µM	94%	O=C(c1ccc(Nc2nccc(-c3cc4ccccc4s3)n2)cc1)N1CCC(N2CCCC2)CC1
binding	1 µM	89%	CN(C)c1nccc(-c2cnc3ncccn23)n1
cell-free assay, competition with immobilised ligand	1 µM	76%	N#CC1(c2ccccn2)CCN(Cc2cc(C(=O)N3CCCC3)c(=O)n3ccccc23)CC1
binding	1 µM	90%	CN(C)c1ncc(F)c(-c2cnn3ncccc23)n1
cell-free assay, competition with immobilised ligand	1 µM	98%	CNCc1ccccc1-c1csc([C@@H](C)Nc2nc(C)nc3cc(OC)c(OC)cc23)c1
binding	1 µM	82%	N[C@@H]1CCN(c2nccc(-c3cnn4ncccc34)n2)C1
binding, competition with immobilised ligand	1 µM	100%	O=C(NCCCN1CCOCC1)c1ccc(Nc2nccc(-c3cc4ccccc4s3)n2)cc1
binding	1 µM	81%	COc1ccnn2ncc(-c3ccnc(N(C)C)n3)c12
cell-free assay, competition with immobilised ligand	5 µM	98%	COc1ncc2cc3ccccc3nc2c1C#N
cell-free assay, competition with immobilised ligand	0.1 µM	83%	Cn1cc(Cl)c2c(Oc3c(F)cc(Nc4cc(Cl)nc(N)n4)cc3F)ccnc21
binding, competition with immobilised ligand	1 µM	100%	CCN1CCN(Cc2ccc(C(=O)Nc3ccc(C)c(Oc4ccc5c(c4)CC(=O)N5)c3)cc2C(F)(F)F)CC1
cell-free assay, competition with immobilised ligand	1 µM	93%	CCS(=O)(=O)c1cc2cc(C[C@](O)(CC(C)(C)c3ccc(F)cc3C(N)=O)C(F)(F)F)[nH]c2cn1
binding, competition with immobilised ligand	1 µM	96%	COc1cnc(Nc2cccc(S(N)(=O)=O)c2)nc1N1CCN(c2ccccc2)C(=O)C1
cell-free assay, competition with immobilised ligand	1 µM	88%	O=C1CCc2cc(Nc3cc(OC4CCOCC4)c([N+](=O)[O-])cc3Cl)ccc2N1
binding	1 µM	64%	C[C@H]1CCN(c2nccc(-c3cnn4ncccc34)n2)C1
binding, competition with immobilised ligand	1 µM	83%	O=C(NCC1CCOCC1)c1n[nH]cc1NC(=O)c1c(F)cccc1F
